Test results taken from publication PMC8106974 (Psychopharmacology, 2020).
Counter-ions that a name gives are not always drawn.

Legend:
Type in all cases: in vivo
male CD-1 mice [1] = test: Warm-water tail-withdrawal assay of acute thermal nociception, i.v.
male CD-1 mice [2] = test: CFA-induced tactile allodynia, von Frey; conditions: i.v.
male CD-1 mice [3] = test: Warm-water tail-withdrawal assay of acute thermal nociception, p.o.
male Sprague Dawley rats = test: SNL-induced tactile allodynia, von Frey; conditions: i.v.
Procedure, shortened: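 Male Sprague Dawley rats (250–350g) were tested 7 days after SNL surgery, with a fresh baseline taken before dosing. Test compound, comparator or saline followed that baseline. Von Frey up-down method: start at 2 g, each filament applied once for 5 sec, 1 min between stimuli. Positive response was rapid left hind paw withdrawal or licking. Testing ran at 15–180 min post-dose, or until post-SNL baseline.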

male CD-1 mice [4] = test: Antagonist; conditions: naltrindole 10 mg/kg s.c., -10 min, DPDPE 30 nmol i.c.v.

Compound: CN1CC[C@]23c4c5ccc(O)c4O[C@H]2[C@@H](O)C=C[C@H]3[C@H]1C5 [morphine, Morphine sulfate]
- duration of peak antinociception (male CD-1 mice [1]; BBI-11008 3.2-100 mg/kg, morphine 1-10 mg/kg): ~ 60 min
- duration of peak effect (male CD-1 mice [1]; tail withdrawal (discussion)): ~ 1 hr
- overall duration of effect (male CD-1 mice [1]; within the dose ranges tested): ~ 120 min
- duration of peak effect (male CD-1 mice [2]; CFA model, mice (discussion)): 30 to 45 min
- time of peak effects, reversal of tactile allodynia (male CD-1 mice [2]; mice, 24 hr after CFA, BBI-11008 10-32 mg/kg, morphine 1-3.2 mg/kg): 15 to 30 min
- Area under the Curve (duration of effect, peak dose) (male CD-1 mice [2]; mice, BBI-11008 32 mg/kg, morphine 3.2 mg/kg, withdrawal threshold vs time): 12.85
- duration of peak effect (male CD-1 mice [3]; tail withdrawal (discussion)): ~ 2 hr
- overall duration of effect (male CD-1 mice [3]; within the dose ranges tested): ~ 180 min

Compound: NCC1(CC(=O)O)CCCCC1 [gabapentin]
- time of peak effects (male Sprague Dawley rats; SNL model, rats (discussion)): ~ 90 min
- Area under the Curve (duration of effect, peak dose) (male Sprague Dawley rats; rats, 7 days after SNL, BBI-11008 18 mg/kg, gabapentin 56 mg/kg): 130.2

Compound: [D-Pen^2,D-Pen^5]enkephalin [DPDPE]
- effect of NTI pretreatment on antinociceptive effects (male CD-1 mice [4]): fully blocked
